In PubChem BioAssay AID504414 (Broad Institute, 2011):
Out of some 330,000 compounds screened, about 55 (0.02%) were called active.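 How the source made its calls: active means highest replicate inhibition of at least 40%; inactive means the rest.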 Many of the other results were omitted from the sample, so actives are more common in it than they were.

Each compound was assayed against Golgi-associated PDZ and coiled-coil motif-containing protein (Homo sapiens) (UniProt Q9HD26) (assay: CAL PDZ peptide-binding inhibitors, primary screen, biochemical, fluorescence polarization, Cer-tagged CAL PDZ, HTS (AID 504414;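 further: plate controls were DMSO neutral control wells for no effect and unlabeled competitor peptide control wells for full effect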)). Settings: purified CAL PDZ, TMR-peptide fluorescence polarization, 1 h; at 20 µM; stronger effect = higher value.
In short: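 Control set: unlabelled peptide and DMSO controls / Material: purified CerCALP PDZ construct / Timing: 1 h incubation at room temperature before polarization reading / Doses: 20 µM, one dose / Detection: fluorescence polarization (mP)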

inhibition, inactive:
COC(=O)c1cc(C(=O)N(Cc2ccccc2)c2ccccn2)cc([N+](=O)[O-])c1 -1.95%
COc1ccc(CNC(=O)CSc2n[nH]c(N)n2)cc1OC -2.17%
CC(OC(=O)c1ccc(-n2cnnn2)cc1)C(=O)NCc1ccccc1 (centres undefined) -0.615%
CC(CN1CCCCC1)c1ccccc1 (centres undefined) -0.367%
Cc1ccoc1C(=O)Nc1cccc(Oc2ccccc2)c1 -1.61%
COc1c(C)cc(C(=O)C2CCCN(S(=O)(=O)c3c(C)noc3C)C2)cc1C (centres undefined) -2.46%
Cc1nc(C)c2c(c1C(F)(F)F)-c1ccccc1C2(F)F -1.33%
CC(C)(C)C(=O)Nc1ccc(-c2cn3cccnc3n2)cc1 -1.11%
CC(C(=O)N(C)CC(=O)Nc1ccccc1C(F)(F)F)N1C(=O)c2ccccc2C1=O (centres undefined) -0.0605%
COc1ccc(Cn2c(-c3ccc(Cl)cc3)c[n+]3ccccc23)cc1 -2.82%
COc1cc(NC(=O)c2ccc3c(c2)OCO3)ccc1NC(=O)c1cccs1 -2.17%
CC(C)NC(=O)COCc1cc(-c2ccc3c(c2)OCO3)on1 0.0991%
COc1ccc(-n2nc(C(=O)NCC(=O)N3CCC(C(N)=O)CC3)c3ccccc3c2=O)cc1OC 0.6%
CN(CCc1cn[nH]c1)C(=O)CC1C(=O)NCCN1Cc1cccc(Oc2ccccc2)c1 (centres undefined) 0.0148%
CSCCNC(=O)c1ccc2nc(Cc3ccccc3F)oc2c1 0.068%
O=C(C1CCCO1)N1CCN(S(=O)(=O)c2ccc(Br)cc2)CC1 (centres undefined) -0.919%
COC(=O)c1sc(N2CCN(Cc3ccccc3)CC2)nc1N -1.78%
O=C(COc1coc(CN2CCN(c3ccccc3)CC2)cc1=O)N1CCc2ccccc21 -0.986%
Cc1cc(-c2csc(N)n2)c(C)n1-c1ccccc1 -2.46%
Cc1ccccc1CNC(=O)CCC(=O)N1Cc2ccccc2Oc2ncccc21 -3.11%
CCOc1cc(CNCCN(C)C)c(Cl)cc1OCC(=O)NCCc1ccccc1 -2.91%
COc1ccccc1C(=O)Nc1ccc(OCC(=O)N2CCCCC2)cc1 -1.71%
COc1ccccc1NC(=S)N1CCN(C(c2ccccc2)c2ccccc2)CC1 0.312%
COc1ccccc1C(=O)NCCC(=O)NC1=NCCS1 0.112%
